# Calls of active or inactive are those of the source. The calls are words filed in the database; no cut-off is given here.
# Legend:
# Escherichia coli = assay: Antibacterial activity against Escherichia coli ATCC 27856 assessed as inhibition of bacterial growth after 18 hrs by liquid microdilution method; assay type: functional
# Method in brief: (§1)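 Liquid microdilution. Overnight 37 °C cultures, E. coli ATCC 27856 in LB and S. aureus ATCC 29213 in TSB, diluted 1:1000 in the same medium and exposed to compound. Growth was taken from OD600 before and after 18 h at 37 °C. MIC50 is the read-out. Triplicate, normalized to an internal vehicle control.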
# Staphylococcus aureus [1] = assay: Antibacterial activity against Staphylococcus aureus ATCC 29213 assessed as inhibition of bacterial growth after 18 hrs by liquid microdilution method; assay type: functional; conditions: ATCC 29213, 18 h; method in brief: as §1
# Staphylococcus aureus [2] = assay: Antibacterial activity against Erm+ methicillin-resistant Staphylococcus aureus ATCC 33591 assessed as inhibition of bacterial growth after 18 hrs by liquid microdilution method; assay type: functional
# Method in brief: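 MRSA grown overnight at 37 °C in Nutrient broth, diluted 1:1000 in the same medium, then plated with the compounds. Growth was judged by comparing OD600 before and after 18 h at 37 °C. MIC50 was taken by liquid microdilution. Vancomycin was the positive control. Each compound was run in triplicate and standardized against an internal vehicle control.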
# [3] = Inhibition of ribosome nascent peptide exit tunnel in Escherichia coli S30 extract assessed as inhibition of prokaryotic translation in presence of amino acids incubated for 20 mins by luciferase reporter gene assay
# Method in brief: (§2)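 E. coli S30 cell-free extract with all amino acids, preincubated with compound for 20 min at room temperature. Luciferase control template added, translation run 60 min at 37 °C, then stopped by 5 min on ice. Luminescence was read after luciferin addition. IC50 from nonlinear fit, triplicate, normalized to vehicle control.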
# Staphylococcus aureus [4] = assay: Ratio of MIC50 for Staphylococcus aureus ATCC 29213 in absence of 50% bovine serum to MIC50 for Staphylococcus aureus ATCC29213 in presence of 50% bovine serum; assay type: functional
# Method in brief: (§3)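 S. aureus ATCC 29213 overnight culture (37 °C) diluted 1:1000 in 50% bovine serum/broth and run by liquid microdilution. Growth was taken from OD600 change over 18 h at 37 °C to give MIC50, in triplicate against a vehicle control. The enhancement ratio is MIC50 without serum divided by MIC50 with serum.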
# [5] = Binding affinity to ribosome nascent peptide exit tunnel in rabbit reticulocyte extract assessed as inhibition of eukaryotic translation in presence of amino acids incubated for 20 mins by luciferase reporter gene assay; design: species or system Oryctolagus cuniculus
# Method in brief: as §2, with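 “Nuclease-treated rabbit reticulocyte lysate” for “E. coli S30 cell-free extract”, “90” for “60”, “30” for “37”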
# Staphylococcus aureus [6] = assay: Antibacterial activity against Staphylococcus aureus ATCC 29213 assessed as inhibition of bacterial growth after 18 hrs in presence of 50% bovine serum by liquid microdilution method; assay type: functional; conditions: ATCC 29213, 18 h; method in brief: as §3
SMILES,"MIC50 (Escherichia coli; ATCC 27856, 18 h) [µg/mL]",MIC50 (Staphylococcus aureus [1]) [µg/mL],MIC50 (Staphylococcus aureus [2]),IC50 [3] [µM],Ratio (Staphylococcus aureus [4]),IC50 [5] [µM],MIC50 (Staphylococcus aureus [6]) [µg/mL],MIC50 (Escherichia coli),"MIC50 (Staphylococcus aureus [2]; ATCC 33591, 18 h) [µg/mL]"
CC[C@H]1OC(=O)[C@H](C)[C@@H](O[C@H]2C[C@@](C)(OC)[C@@H](O)[C@H](C)O2)[C@H](C)[C@@H](O[C@@H]2O[C@H](C)C[C@H](N(C)C)[C@H]2O)[C@](C)(O)C[C@@H](C)CN(C)[C@H](C)[C@@H](O)[C@]1(C)O [AZITHROMYCIN],4,0.78,inactive,0.292,6,> 250,0.13,–,–
CC[C@H]1OC(=O)[C@H](C)[C@@H](O[C@H]2C[C@@](C)(OC)[C@@H](O)[C@H](C)O2)[C@H](C)[C@@H](O[C@@H]2O[C@H](C)C[C@H](N(C)C)[C@H]2O)[C@](C)(O)C[C@@H](C)CN(Cc2ccc(-c3cn(CCn4ccc5cc(OC)ccc54)nn3)cc2)[C@H](C)[C@@H](O)[C@]1(C)O,–,1.56,inactive,0.504,2,> 250,0.78,inactive,–
CC[C@H]1OC(=O)[C@H](C)[C@@H](O[C@H]2C[C@@](C)(OC)[C@@H](O)[C@H](C)O2)[C@H](C)[C@@H](O[C@@H]2O[C@H](C)C[C@H](N(C)C)[C@H]2O)[C@](C)(O)C[C@@H](C)CN(CCCCc2cn(CCc3c[nH]c4ccc(F)cc34)nn2)[C@H](C)[C@@H](O)[C@]1(C)O,32,0.78,inactive,2.6,5,> 250,0.16,–,–
CC[C@H]1OC(=O)[C@H](C)[C@@H](O[C@H]2C[C@@](C)(OC)[C@@H](O)[C@H](C)O2)[C@H](C)[C@@H](O[C@@H]2O[C@H](C)C[C@H](N(C)C)[C@H]2O)[C@](C)(O)C[C@@H](C)CN(Cc2ccc(-c3cn(CCc4c[nH]c5ccccc45)nn3)cc2)[C@H](C)[C@@H](O)[C@]1(C)O,–,3.13,inactive,0.12,2,> 250,1.56,inactive,–
CC[C@H]1OC(=O)[C@H](C)[C@@H](O[C@H]2C[C@@](C)(OC)[C@@H](O)[C@H](C)O2)[C@H](C)[C@@H](O[C@@H]2O[C@H](C)C[C@H](N(C)C)[C@H]2O)[C@](C)(O)C[C@@H](C)CN(Cc2ccc(-c3cn(CCn4ccc5cc([N+](=O)[O-])ccc54)nn3)cc2)[C@H](C)[C@@H](O)[C@]1(C)O,128,1.56,inactive,0.442,4,> 250,0.39,–,–
CC[C@H]1OC(=O)[C@H](C)[C@@H](O[C@H]2C[C@@](C)(OC)[C@@H](O)[C@H](C)O2)[C@H](C)[C@@H](O[C@@H]2O[C@H](C)C[C@H](N(C)C)[C@H]2O)[C@](C)(O)C[C@@H](C)CN(CCCCc2cn(CCn3ccc4cc(Cl)ccc43)nn2)[C@H](C)[C@@H](O)[C@]1(C)O,64,0.78,inactive,0.49,5,> 250,0.16,–,–
CC[C@H]1OC(=O)[C@H](C)[C@@H](O[C@H]2C[C@@](C)(OC)[C@@H](O)[C@H](C)O2)[C@H](C)[C@@H](O[C@@H]2O[C@H](C)C[C@H](N(C)C)[C@H]2O)[C@](C)(O)C[C@@H](C)CN(Cc2ccc(-c3cn(CCN4CCc5ccccc54)nn3)cc2)[C@H](C)[C@@H](O)[C@]1(C)O,64,1.56,inactive,0.555,2,> 250,0.78,–,–
CC[C@H]1OC(=O)[C@H](C)[C@@H](O[C@H]2C[C@@](C)(OC)[C@@H](O)[C@H](C)O2)[C@H](C)[C@@H](O[C@@H]2O[C@H](C)C[C@H](N(C)C)[C@H]2O)[C@](C)(O)C[C@@H](C)CN(CCCCc2cn(CC)nn2)[C@H](C)[C@@H](O)[C@]1(C)O,32,3.13,inactive,1.22,10,> 250,0.31,–,–
CN[C@H](CC(C)C)C(=O)N[C@H]1C(=O)N[C@@H](CC(N)=O)C(=O)N[C@H]2C(=O)N[C@H]3C(=O)N[C@H](C(=O)N[C@H](C(=O)O)c4cc(O)cc(O)c4-c4cc3ccc4O)[C@H](O)c3ccc(c(Cl)c3)Oc3cc2cc(c3O[C@@H]2O[C@H](CO)[C@@H](O)[C@H](O)[C@H]2O[C@H]2C[C@](C)(N)[C@H](O)[C@H](C)O2)Oc2ccc(cc2Cl)[C@H]1O [VANCOMYCIN],–,1.56,–,–,1,–,1.56,–,4

# Source: ChEMBL document CHEMBL3600351, “Exploiting translational stalling peptides in an effort to extend azithromycin interaction within the prokaryotic ribosome nascent peptide exit tunnel” (Bioorg Med Chem, 2015)
